Shown is part of a subset that was picked to be rich in hits.
HUVEC inhibit = inhibitors of human endothelial cell proliferation | AID 648 | HUVEC proliferation, CellTiter-Glo luminescence, 72 h; hits give low values | viability, % at 10 µM (by protocol) | 86,000 tested, 1.1% active;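 active = viability at or below 30%; inactive = viability above 30%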;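 also: 100% = median luminescence of DMSO-only cell control wells on each plate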
Fibroblast inh = blocks proliferation of human lung fibroblasts; 85,000 tested, 1.1% active; viability, % at 10 µM; LL 47 human lung fibroblast viability, ATP luminescence; hits give low values;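 active = viability at or below 50% in the single dose screen; inactive = viability above 50%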;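 also: compound exposure lasted 72 h before the ATP readout; 100% = median luminescence of untreated cell-only wells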
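Material: human LL 47 lung fibroblast cells; quantity: 1,150 cells/well; medium: IMEM plus 15% FBS; doses: 0.1% DMSO in all compound wells; timing: overnight attachment after seeding, then 72 h compound exposure at 37 °C; detection: CellTiter-Glo luminescence; measure: % viability of median cell-only signal; controls: cell-only wells, no compound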
HCT116 PTEN-null = PTEN-deleted cell growth suppression; viability, % at 10 µM; AID 827; HCT116 PTEN-null viability, CellTiter-Glo, 60 h; hits give low values; 140,000 tested, 1.2% active;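 active = viability at or below a set limit, 4 SD under the median of all tested compounds, cut at about 3.7% in these data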;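 also: PTEN knockout HCT116 line with beta catenin targeted HCT116 as companion control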
HCT116 bCat-KO = beta-catenin-lacking colon tumor cell growth suppression. HCT116 beta-catenin knockout viability, CellTiter-Glo, 60 h; hits give low values. viability, % at 10 µM. 140,000 tested, 1.5% active;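 active = viability at or under a set limit, the compound median less 4 SD, cut at about 6% in these data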;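 also: 0% = Hyamine 1622 control at 20 µM and 100% = untreated cell control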
H69AR inhibit = blocks growth of human H69AR lung tumor cells. AID 598. viability, % at 10 µM. 85,000 tested, 6% active. H69AR lung tumor viability, ATP luminescence, 72 h; hits give low values;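 active = viability at or below 40%; inactive = viability above 40%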;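 also: multidrug resistant small cell line overexpressing MRP-1 efflux transporter; 100% = mean luminescence of untreated control wells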
An asterisk follows results filed as active; nt = not tested or not shown.

SMILES	HUVEC inhibit	Fibroblast inh	HCT116 PTEN-null	HCT116 bCat-KO	H69AR inhibit
CCSc1nc(-c2ccccc2)c2cc(Cl)ccc2n1	nt	nt	85	84	nt
COc1ccc(OC)c(-c2cc(C(=O)Nc3cccc(Cl)c3)no2)c1	82	94	84	84	34*
O=C(c1ccc(F)cc1)N1CCN=C1c1ccccc1	nt	nt	92	97	nt
Cc1nonc1C(=O)N/N=C/c1cccc(O)c1	nt	nt	98	98	nt
CC(/C=C/C=C/c1ccccc1)=N/NC(=O)CNc1ccc(C)cc1	nt	nt	97	93	nt
CC(C)CC(COCc1cccc(Cl)c1)N1CCN(C(=O)c2ccc(C(F)(F)F)cc2)CCC1=O (stereo not drawn)	nt	nt	60	68	nt
Cc1ccc(C2CC(c3cccc(Cl)c3)n3nc(N)nc3N2)cc1 (stereo not drawn)	101	92	97	98	79
CCc1cccc(C)c1NC(=S)NCCc1c(C)[nH]c2ccc(C)cc12	nt	nt	4	3.5*	nt
Cc1ccc(CNc2ccc(N3C(=O)CCCC3=O)cc2[N+](=O)[O-])cc1	nt	nt	88	94	nt
Cc1cc(N2CCN(Cc3ccccc3)CC2)n2nc(C)c(-c3ccccc3)c2n1	77	92	61	46	19*
Cc1cc(NCc2ccccn2)ccc1Br	nt	nt	88	87	nt
CCC(Sc1nc2cc3c(cc2c(=O)n1Cc1ccco1)OCO3)C(=O)Nc1cccc(OC)c1 (stereo not drawn)	4.1*	36*	1.7*	1.7*	11*
Cc1cc(S(=O)(=O)NCC(C)C)ccc1OCC(=O)NCC1CCCO1 (stereo not drawn)	nt	nt	94	93	nt
COc1ccc(-n2c(CNc3ccc(C)cc3)nnc2SCC(=O)Nc2nc(-c3ccccc3)cs2)cc1	nt	nt	0.4*	0.8*	nt
CCC(CC)C1C(C#N)=C(N)Oc2n[nH]c(-c3ccccc3)c21 (stereo not drawn)	71	76	86	82	36*
CCNC(=O)COc1cccc(C(=O)NCc2ccccc2)c1	nt	nt	97	96	nt
COc1cc(/C=c2\sc3n(c2=O)CCCN=3)ccc1O	84	106	73	51	53
COc1ccc(C2=CC(c3ccc(OC)c(OC)c3)n3nnnc3N2)c(OC)c1 (stereo not drawn)	114	94	72	79	28*
Cc1nnc(Sc2nc(Sc3nnc(C)s3)nc(N3CCN(C)CC3)n2)s1	69	6.1*	nt	nt	0.6*
CC1(c2ccccc2)NC(=O)N(Cc2ccc([N+](=O)[O-])cc2)C1=O (stereo not drawn)	nt	nt	79	81	nt
O=C(/C=C/c1ccc(Cl)c(Cl)c1)NCc1ccco1	nt	nt	98	95	nt
COc1ccccc1NS(=O)(=O)c1cc(NC(=O)Nc2cccc(C)c2)ccc1N1CCCCC1	nt	nt	57	68	nt
CC1CCC(C(=O)c2c(O)c3ccccc3oc2=O)CC1 (stereo not drawn)	13*	85	71	55	57
Cc1ccc(S(=O)(=O)N2CCN(Cc3ccccc3)CC2)c(C)c1N(C)S(=O)(=O)c1ccccc1	nt	nt	71	74	nt
CCOC(=O)SC1=N/C(=C\c2ccc(N(C)C)cc2)C(=O)S1	87	108	90	91	27*
SMILES	HUVEC inhibit	Fibroblast inh	HCT116 PTEN-null	HCT116 bCat-KO	H69AR inhibit
CCOC(=O)/C=C/C(=O)OCC(=O)Nc1ccc(Cl)cn1	83	70	83	82	81
Cc1cccc(N=Nc2ccc(O)c3ncccc23)c1	nt	nt	14	6.0*	nt
COc1ccc(C(=O)OCC(=O)c2cc(OC)ccc2OC)c(OC)c1	103	104	0.8*	0.6*	92
COc1cc(OC)cc(C(=O)Nc2nc3ccccc3[nH]2)c1	77	74	52	48	30*
Cc1ccccc1-n1c(SC(C)C(=O)N2CCN(C)CC2)nc2ccccc2c1=O (stereo not drawn)	nt	nt	73	81	nt
N#Cc1c(NC(=O)c2ccccc2)sc2c1CCC2	55	84	25	27	21*
COc1cc(-c2nc(-c3ccc4c(c3)-c3ccccc3S4(=O)=O)c(-c3ccccc3)[nH]2)cc(OC)c1O	58	66	23	41	43
CCCc1ccc(Oc2c(-c3ccc(O)c(C)c3O)n[nH]c2C)cc1	24*	96	84	87	21*
Cc1ccc(C(C(=O)Nc2ccc3c(c2)OCO3)N(C)C(=O)Cc2c[nH]c3ccccc23)cc1 (stereo not drawn)	nt	nt	67	71	nt
Cc1[nH]nc(-c2ccc(O)cc2O)c1Oc1ccccc1	81	85	72	74	36*
O=C(CSc1nnc2c3ccccc3c3ccccc3c2n1)Nc1ccccc1F	nt	nt	1.9*	2.2*	nt
Cc1cccc(NS(=O)(=O)c2ccc3c(c2)Cc2cc(S(=O)(=O)Nc4cccc(C)c4C)ccc2-3)c1C	nt	nt	6	30	nt
C=Cn1ccnc1P(=S)(c1ccc2c(c1)c1ccccc1n2CC)c1nccn1C=C	41	52	12	25	13*
Cc1ccc2cc(CN(Cc3ccco3)C(=O)c3cccs3)c(=O)[nH]c2c1	61	54	13	12	21*
O=C(OCn1ncc(Cl)c(Cl)c1=O)c1ccc(C(F)(F)F)cc1	nt	nt	4	3.4*	nt
O=C(Nc1nnc(-c2ccccc2Cl)o1)c1nc2ccccc2s1	52	99	100	94	28*
CN1CCN(c2cc3c(c4c2[nH]c2ccccc24)C(=O)CC(C)(C)C3)CC1	3.3*	19*	1.8*	1.4*	0.9*
CCOC(=O)C(=O)Nc1cc(Cl)ccc1C	nt	nt	95	97	nt
CCOc1ccc(-c2nc(N)ncc2Oc2cccc(OC)c2)c(O)c1	94	92	43	48	14*
Cc1ccc(NCN2C(=O)C3CC=CCC3C2=O)cc1 (stereo not drawn)	94	103	96	102	87
CCc1c(C)nc2cc(-c3ccc(OC)c(OC)c3)nn2c1N1CCCC1	64	90	29	53	38*
CC(C)(C)n1nnnc1C(c1cc2cc3c(cc2[nH]c1=O)OCCO3)N1CCSCC1 (stereo not drawn)	80	81	105	92	80
CCOC(=O)Cn1c2c(c(=N)c3c1CCC3)CCC2	95	96	92	94	96
O=C1c2ccccc2OC2(C=Cc3ccccc3O2)N1Cc1ccccc1 (stereo not drawn)	62	93	22	17	12*
CCCOC(=O)c1ccc(Oc2c(-c3ccc(OC)cc3O)n[nH]c2C)cc1	25*	88	13	3.5*	1.6*
SMILES	HUVEC inhibit	Fibroblast inh	HCT116 PTEN-null	HCT116 bCat-KO	H69AR inhibit
Cn1c(C(=O)NC2CCCCCC2)cc2c(=O)n(C)c3ccccc3c21	60	93	54	61	12*
O=C(/C=C/c1ccccc1[N+](=O)[O-])Nc1cccnc1	nt	nt	92	93	nt
Cc1ccc(NC(=O)C2CCCN2S(=O)(=O)c2ccc3c(c2)n(C)c(=O)c(=O)n3C)cc1C (stereo not drawn)	nt	nt	88	85	nt
COc1ccc(N2CCN(S(=O)(=O)c3cccc(C(F)(F)F)c3)CC2)cc1	105	98	99	100	100
Cc1cc(C(=O)Nn2c(-c3ccc(Br)cc3)nc3ccccc3c2=O)ccc1[N+](=O)[O-]	nt	nt	75	73	nt
Cc1nc([N+](=O)[O-])c(Sc2nc3ccccc3[nH]2)n1Cc1ccccc1	nt	nt	16	11	nt
Cc1cc(C)c(S(=O)(=O)Nc2cccc(/C=C/C(=O)O)c2)c(C)c1	nt	nt	107	100	nt
COCCOC(=O)c1[nH]c2c(c1C)C(=O)CC(c1ccc(N(C)C)cc1)C2 (stereo not drawn)	87	89	86	82	87
